Reference: paper PMC4512239 (Clinical cancer research : an official journal of the …, 2015)
pIC50: −log10 of the molar value.

Experiments:
p-AKT = p-AKT immunohistochemistry in pre- and post-treatment tumor biopsies; format: in vivo, human; conditions: 50 mg BD
Summary of the method: (§1)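 Paired tumor biopsies taken before treatment and on days 8-15 of continuous oral twice-daily dosing, in a subset of expansion-cohort patients with advanced solid tumors. Patients fasted (water allowed) 2 h before and 1 h after each dose. Markers were scored by immunohistochemistry on post-treatment versus pre-treatment samples.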

m-TORC1/2 = conditions: ATP competitive m-TORC1/2 inhibitor; cited from earlier work
p-4EBP1 = p-4EBP1 immunohistochemistry in pre- and post-treatment tumor biopsies; format: in vivo, human; conditions: 50 mg BD, post-treatment vs pre-treatment, mean H score
Summary of the method: as §1

CYP isozymes = assay: metabolism in human hepatocytes and heterologously expressed CYP isozymes; format: in vitro ADME
MCF7 xenograft models = assay: MCF7 xenograft growth inhibition; format: in vivo
advanced solid tumors = assay: disease response by RECIST 1.1; format: in vivo, human; conditions: one each with ovarian and endometrial cancer
[1] = [14C]-AZD2014 metabolism and excretion after a single dose in rats; format: in vivo
[2] = clinical plasma pharmacokinetics; format: in vivo, human; conditions: for AUC / Cmax / half-life: human, plasma

CNC(=O)c1cccc(-c2ccc3c(N4CCOC[C@@H]4C)nc(N4CCOC[C@@H]4C)nc3n2)c1 [AZD2014]
induction of phosphorylation of AKT in post-treatment biopsies (p-AKT): no instances of induction of phosphorylation of AKT were seen
paired biopsy samples with a reduction of p-AKT levels (p-AKT; post-treatment vs pre-treatment, mean H score): 3/4
pIC50 (m-TORC1/2): 8.55
paired biopsy samples with a reduction of p-4EBP1 levels (p-4EBP1): 3/7
metabolising CYP isozymes (CYP isozymes): primarily metabolised by CYP 3A5 and 2C8 with some contribution from 3A4
total growth inhibition (TGI) (MCF7 xenograft models; 4500 nM.h free weekly AUC): > 70%
total growth inhibition (TGI) (MCF7 xenograft models; 17000 nM.h free weekly AUC): ≥ 100%
patients with prolonged stable disease on treatment for more than one year (advanced solid tumors): two patients
faecal excretion, % of dosed radioactivity [1]: ~85%
urinary excretion, % of dosed radioactivity [1]: approximately 2%
free weekly AUC, average ([2]; 50mg BD solution, converted from total exposure with MW and 5.47% free): 11.05 µM·h
Cmin SS, Gmean ([2]; 50 mg BD, n=27): 169.5 ng/mL
Cmin SS, range ([2]; 50 mg BD, n=27): 0 to 2120 ng/mL
dose proportionality of Geomean exposure (AUC and Cmax) ([2]; 25 to 100 mg): increased greater than proportionally with increasing dose
AUC ([2]; oral, 25 mg, AUC, Gmean, Single dose, N=6): 1640 ng·h/mL
AUC ([2]; oral, 25 mg, AUC, Range, Single dose, N=6): 883 to 2730 ng·h/mL
AUC ([2]; oral, 25 mg, AUCss, Gmean, Steady state, 25 mg BD, N=6): 2980 ng·h/mL
AUC ([2]; oral, 25 mg, AUCss, Range, Steady state, 25 mg BD, N=6): 1000 to 6560 ng·h/mL
Cmax ([2]; oral, 25 mg, Cmax ss, Gmean, Steady state, 25 mg BD, N=6): 747 ng/mL
Cmax ([2]; oral, 25 mg, Cmax ss, Range, Steady state, 25 mg BD, N=6): 227 to 1450 ng/mL
Cmax ([2]; oral, 25 mg, Cmax, Gmean, Single dose, N=6): 435 ng/mL
Cmax ([2]; oral, 25 mg, Cmax, Range, Single dose, N=6): 221 to 681 ng/mL
half-life ([2]; oral, 25 mg, t½, Mean, Single dose, N=6): 2.96 h
half-life ([2]; oral, 25 mg, t½, Range, Single dose, N=6): 0.88 to 6.71 h
half-life ([2]; oral, 25 mg, t½, ss, Mean, Steady state, 25 mg BD, N=6): 2.89 h
half-life ([2]; oral, 25 mg, t½, ss, Range, Steady state, 25 mg BD, N=6): 1.34 to 4.06 h
AUC ([2]; oral, 50 mg, AUC, Gmean, Single dose, N=27): 4020 ng·h/mL
AUC ([2]; oral, 50 mg, AUC, Range, Single dose, N=27): 453 to 12600 ng·h/mL
AUC ([2]; oral, 50 mg, AUCss, Gmean, Steady state, 50 mg BD, N=37): 6690 ng·h/mL
AUC ([2]; oral, 50 mg, AUCss, Range, Steady state, 50 mg BD, N=37): 1280 to 47800 ng·h/mL
Cmax ([2]; oral, 50 mg, Cmax ss, Gmean, Steady state, 50 mg BD, N=37): 1660 ng/mL
Cmax ([2]; oral, 50 mg, Cmax ss, Range, Steady state, 50 mg BD, N=37): 657 to 6410 ng/mL
Cmax ([2]; oral, 50 mg, Cmax, Gmean, Single dose, N=27): 1150 ng/mL
Cmax ([2]; oral, 50 mg, Cmax, Range, Single dose, N=27): 234 to 2840 ng/mL
half-life ([2]; oral, 50 mg, t½, Mean, Single dose, N=27): 2.48 h
half-life ([2]; oral, 50 mg, t½, Range, Single dose, N=27): 0.9 to 8.04 h
half-life ([2]; oral, 50 mg, t½, ss, Mean, Steady state, 50 mg BD, N=37): 3.01 h
half-life ([2]; oral, 50 mg, t½, ss, Range, Steady state, 50 mg BD, N=37): 1.18 to 4.8 h
AUC ([2]; oral, 70 mg, AUC, Gmean, Single dose, N=5): 8970 ng·h/mL
AUC ([2]; oral, 70 mg, AUC, Range, Single dose, N=5): 6010 to 14200 ng·h/mL
AUC ([2]; oral, 70 mg, AUCss, Range, Steady state, 70 mg BD, N=2): 7500 to 22500 ng·h/mL
Cmax ([2]; oral, 70 mg, Cmax ss, Range, Steady state, 70 mg BD, N=2): 1500 to 3870 ng/mL
Cmax ([2]; oral, 70 mg, Cmax, Gmean, Single dose, N=5): 2380 ng/mL
Cmax ([2]; oral, 70 mg, Cmax, Range, Single dose, N=5): 1440 to 3690 ng/mL
half-life ([2]; oral, 70 mg, t½, Mean, Single dose, N=5): 3.11 h
half-life ([2]; oral, 70 mg, t½, Range, Single dose, N=5): 1.35 to 5.98 h
half-life ([2]; oral, 70 mg, t½, ss, Range, Steady state, 70 mg BD, N=2): 3.63 to 4.23 h
AUC ([2]; oral, 100 mg, AUC, Gmean, Single dose, N=4): 9670 ng·h/mL
AUC ([2]; oral, 100 mg, AUC, Range, Single dose, N=4): 4770 to 16100 ng·h/mL
Cmax ([2]; oral, 100 mg, Cmax, Gmean, Single dose, N=4): 2790 ng/mL
Cmax ([2]; oral, 100 mg, Cmax, Range, Single dose, N=4): 1410 to 5050 ng/mL
half-life ([2]; oral, 100 mg, t½, Mean, Single dose, N=4): 3.23 h
half-life ([2]; oral, 100 mg, t½, Range, Single dose, N=4): 0.82 to 6.49 h
half-life ([2]; po, terminal elimination half-life, patients): ~3 h
